Assay results of several laboratories.
Compare with care: the assays were run in different laboratories.
M-phase phosphoprotein 8 chromodomain: M-phase phosphoprotein 8, chromodomain (Homo sapiens, UniProt Q99549)
AChE: AChE (Phlebotomus papatasi, UniProt M1F887)
HTR1A: 5-hydroxytryptamine receptor 1A (HTR1A, Homo sapiens, UniProt P08908)
ESR1: Estrogen receptor (ESR1, Homo sapiens, UniProt P03372)

Structure (SMILES)	target	test	quantity	value
CCN(CCCC[C@H](NC(=O)[C@H](CC(C)C)NC(=O)[C@H](C)NC(=O)[C@H](CC1CCCCC1)NC(=O)c1cccnc1)C(=O)N[C@@H](CO)C(N)=O)C(C)C	M-phase phosphoprotein 8 chromodomain	cell-free assay, TR-FRET	IC50	1500 nM
C=CC[N+](C)(C)c1ccc(CCC(=O)CCc2ccc([N+](C)(C)CC=C)cc2)cc1	AChE	enzyme activity, inhibitor	IC50	30 nM
NCCc1c[nH]c2ccc(Cl)cc12	HTR1A	ligand displacement, radioligand	Ki	5.5 nM
C[C@]12CC[C@H]3[C@@H](CCC4=C[C@@H](O)CC[C@@H]43)[C@@H]1CC[C@@H]2O	ESR1	ligand displacement	IC50	134 nM
NCCc1c[nH]c2ccc(F)cc12	HTR1A	ligand displacement, radioligand	Ki	18 nM
CNC(=O)Oc1ccc2c(c1)[C@]1(C)CCN(C)[C@@H]1N2C	AChE	enzyme activity, inhibitor	IC50	9 nM
CCN(CCCC[C@H](NC(=O)[C@H](C)NC(=O)[C@H](C)NC(=O)[C@H](Cc1ccccc1)NC(=O)c1cccnc1)C(=O)N[C@@H](CO)C(N)=O)C(C)C	M-phase phosphoprotein 8 chromodomain	cell-free assay, TR-FRET	IC50	3400 nM
C[C@]1(O)CC[C@H]2[C@@H]3CCC4=CC(=O)CCC4=C3CC[C@@]21C	ESR1	reporter gene, agonist	EC50	4.23 µM
